Bioassay records from PubChem BioAssay.
In the library only some 2.4% were active in any assay of this set; here they are far more common.
MPTP block: blocks calcium-induced mitochondrial swelling; isolated mouse mitochondria, Ca2+ swelling absorbance, 30 min; inhibition, % at 10 µM; 360,000 tested, 1.4% active; AID 602449;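 active means inhibition of 50% or more, scaled per plate between neutral and stimulator controls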;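 further: 0% = DMSO wells given calcium and 100% = 1 mM EGTA wells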
Jurkat NFkB inh: lowers PMA/ionomycin-induced NF-kB signal in Jurkat cells; 330,000 tested, 0.53% active; inhibition, % at 4 µM; PMA/ionomycin-induced NF-kB luciferase reporter, luminescence; in the data active means inhibition above about 50%
NR2E3 ag-1: human photoreceptor-specific nuclear receptor agonism | CHO-S Gal4-NCOR/VP16-NR2E3 two-hybrid, luciferase | AID 602229 | Q9Y5X4 | 360,000 tested, 0.35% active | inhibition of corepressor binding, % at 3.98 µM;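 active means inhibition above the mean of all tested compounds plus 3 SD, cut at about 70% in these data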;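 further: 0% = DMSO with NR2E3 transfected cells and 100% = cells lacking NR2E3 construct; higher means lower luciferase signal from less NR2E3 corepressor binding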
Target sequence (Q9Y5X4 whole entry, looked up, the tested form may be a part): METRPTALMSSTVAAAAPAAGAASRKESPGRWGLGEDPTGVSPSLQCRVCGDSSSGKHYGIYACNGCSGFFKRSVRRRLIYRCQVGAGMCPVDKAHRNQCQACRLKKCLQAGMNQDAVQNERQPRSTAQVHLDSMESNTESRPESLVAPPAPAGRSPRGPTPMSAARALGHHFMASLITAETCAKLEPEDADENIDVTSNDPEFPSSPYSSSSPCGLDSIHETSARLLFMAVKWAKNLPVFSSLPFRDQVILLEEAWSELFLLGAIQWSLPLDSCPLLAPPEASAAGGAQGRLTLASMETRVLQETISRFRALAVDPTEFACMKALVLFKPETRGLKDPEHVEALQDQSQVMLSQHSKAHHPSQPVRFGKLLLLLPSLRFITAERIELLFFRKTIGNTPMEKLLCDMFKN
NR2E3 ag-2: activates human photoreceptor nuclear receptor NR2E3; inhibition of corepressor binding, % at 4.78 µM; GST-NR2E3/biotin-RetCOR TR-FRET, 1536-well; AID 2300; 320,000 tested, 0.12% active; Q9Y5X4;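 active means percent inhibition above the cutoff of mean plus 3 SD of all tested compounds, set per screening campaign, cut at about 20% in these data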;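 further: 0% = DMSO wells and 100% = biotin wells as full block of FRET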
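Test system: GST-NR2E3 and biotin-RetCOR proteins | Quantity: 1.35 nM GST-tagged NR2E3 final | Medium: Tris pH 7.5 | Also added: 7 nM biotin-RetCOR | Dosing: Compound at 4.8 µM, single dose | Timing: 5 h at 4 °C | Detection: Time-resolved FRET | Read-out basis: Percent inhibition | Benchmarks: Biotin wells as high control, 0.6% DMSO wells as low control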
697 NFkB inh: inhibitors of the PMA/ionomycin-induced NF-kB reporter in 697 B cells. 697 B-cell NF-kB luciferase reporter, 16 h. inhibition, % at 4 µM. 330,000 tested, 0.33% active. AID 435022; in the data active means inhibition above about 35%
aDG glyco act: increases alpha dystroglycan glycosylation; Pro5-aDG cells, alpha-DG glycosylation AlphaScreen (IIH6); 0% Pro5, 100% B10-LARGE cell signal; activation, % at 10 µM; 360,000 tested, 0.22% active; AID 624168;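 active means activation of at least 8% versus controls, or a plate z-score of at least 8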;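 further: Pro5 are CHO cells carrying HIG-tagged alpha-DG that lacks glycosylation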
Jurkat NFkB conf: inhibitors of the PMA/ionomycin-induced NF-kB reporter in Jurkat cells, retest; shares compounds with Jurkat NFkB inh; Jurkat NF-kB luciferase, 16 h; inhibition, % at 4 µM; 2,700 tested, 27% active;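 active means inhibition reaching about 45% at 4 µM in either replicate, limit read from the data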;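 further: plate controls were PMA/ionomycin stimulated DMSO wells for no effect and unstimulated DMSO wells for full effect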
An asterisk follows results filed as active; / = not tested or not shown.

SMILES	MPTP block	Jurkat NFkB inh	NR2E3 ag-1	NR2E3 ag-2	697 NFkB inh	aDG glyco act	Jurkat NFkB conf
c1ccc2c(c1)oc1c(Nc3ccc4c(c3)OCCO4)ncnc12	2	-166	-130	0	-196	-1	-133
CCOc1ccccc1NC(=O)C1CCCN1S(=O)(=O)c1ccc2c(c1)C(C)(C)C(=O)N2C (stereo not given)	-2	/	-4	/	/	0	/
Cc1cccc(C)c1OCCNC(=O)C(=O)NCc1ccco1	-1	67*	10	-1	-122	0	38
CSc1nnc(-c2sc3cc(C(F)(F)F)cnc3c2-c2ccccc2)n1C	0	56*	-15	2	-13	0	17
CC1CCCN(C(=O)CSc2nc3ncccc3[nH]2)C1 (stereo not given)	-4	4	-4	-2	23	0	/
CC(C)(C)c1ccc(C(=O)Nc2ccccc2Cl)cc1	1	-249	-152	7	-106	2	-167
CCNC(=O)O/N=C(\C)c1sc(-c2ccc(Cl)cc2)nc1C	1	-171	-208	-1	-143	1	-100
Cc1noc(NS(=O)(=O)c2ccc(NC(=O)/C=C/c3ccccc3)cc2)c1C	2	-10	-3	/	-1	0	/
Cc1ccc2nc(-c3ccc(NC(=O)CSc4ccccc4)cc3)[nH]c2c1	2	-153	-108	-26	-118	1	-118
CCOC(=O)CSc1nnc(Cn2nnc3ccccc32)n1-c1ccc(F)cc1	2	14	10	-1	10	0	/
CCN(CCc1ccccc1)c1ccc2c(c1)C1CC2CCN1C(=O)OCc1ccccc1 (stereo not given)	-1	/	-15	/	/	0	/
O=C(Nc1nc2ccc(Br)cc2s1)c1ccco1	2	-90	-98	1	-249	0	/
C=CCNC(=O)c1ccc2c3n(nc2c1)-c1ccccc1CO3	0	-154	-128	0	-167	0	-71
Cc1ccc(NC(=O)/C=C/c2ccc([N+](=O)[O-])s2)c(C)c1	4	/	24	2	/	0	/
Cc1ccc(Nc2cc(C)nn2-c2nc(C)cc(=O)[nH]2)cc1	-3	97*	109*	-5	-107	0	68*
Clc1cc(/C=N\NC2=NCCN2)cc(Cl)n1	5	10	-13	-5	9	0	/
COc1ccc(C(=O)c2ccc(N(C)C)cc2)c(OC)c1	-1	68*	-42	5	-52	0	47*
OCC[C@@H]1C[C@H](O)[C@@H](O)[C@@]2(CCCO2)O1	0	2	-21	0	11	0	/
Cc1cc(NC(=O)CCN2C(=O)/C(=C/c3ccccc3F)SC2=S)no1	/	3	/	2	19	/	/
O=[N+]([O-])c1ccc(O)c(C=Nc2ccc3c(c2)OCO3)c1	6	-54	-80	3	-159	0	/
COC(=O)c1ccc(C2=NOC(C)(c3nnc(-c4cccc(Cl)c4)o3)C2)cc1 (stereo not given)	-2	2	-12	2	-16	0	/
O=C(c1ccco1)N1CCN(C(=O)N2c3ccccc3Sc3ccccc32)CC1	0	59*	17	8	-74	0	55*
Cc1ccc(-c2nc3sc4c(c3c(=O)n2N)CCCC4)cc1	-2	-188	-154	0	-192	0	-122
COc1cc(-c2noc(C)c2/C=C/c2ccc(OC(C)=O)cc2)cc(OC)c1OC	2	68*	16	2	-45	0	49*
Cc1cc(C)c2nc(C)cc(N/N=C/c3ccc(O)cc3)c2c1	7	98*	-39	-10	-7	-1	81*
SMILES	MPTP block	Jurkat NFkB inh	NR2E3 ag-1	NR2E3 ag-2	697 NFkB inh	aDG glyco act	Jurkat NFkB conf
O=C(COC(=O)c1cccc(S(=O)(=O)NCc2ccccc2)c1)NCC1CCCO1 (stereo not given)	0	-16	-20	0	9	0	/
COc1ccc(Cl)cc1NC(=O)CN(C)CC(=O)Nc1ccccc1N1CCOCC1	0	63*	-28	1	-28	0	43
COc1ccc(N/C=C/C(=O)c2ccc(C)cc2)c([N+](=O)[O-])c1	0	-179	-176	0	-191	0	-84
O=C(Nc1ccc(N2CCCCC2)cc1)c1ccc(F)cc1F	2	-175	-139	3	-202	0	-69
CCOc1ccc(N(CC(=O)Nc2ccccc2C)S(=O)(=O)c2c(C)noc2C)cc1	0	58*	-16	0	-62	0	46*
CCOC(=O)c1ccc(N/C=C\C(=O)c2cccc(OC)c2)cc1	2	-29	-45	2	-65	0	/
CN(C)c1ccc(/C=N\Nc2ccccn2)cc1	0	-185	-72	-2	-193	0	-60
CCC1=Nc2cc(C(=O)NCc3cccnc3)ccc2Sc2ccc(C)cc21	3	56*	-26	0	-21	0	19
O=C(Nc1ccc(Cl)c(S(=O)(=O)N2CCOCC2)c1)c1ccc(OCC2CCCO2)cc1 (stereo not given)	5	60*	-28	3	-36	0	64*
COCCCN1C(=O)C(CC(=O)NCCc2ccccn2)CC(C(=O)N2CCOCC2)=C1C (stereo not given)	1	/	25	/	/	2	/
CCCN1CCC(=O)N(CCSc2ccc(OC)cc2)CC1	-2	54*	15	4	-2	0	18
COc1ccc(OC)c2sc(N(CCCN(C)C)C(=O)c3ccc(S(=O)(=O)N4CCc5ccccc5C4)cc3)nc12	/	94*	/	-1	31	/	23
C/C(=N\NC(=O)c1ccc(Cl)cc1)c1ccccn1	0	98*	-30	-2	-123	0	-1
Cn1cc(C(=O)N/N=C/c2c(O)ccc3ccccc23)ccc1=O	0	59*	3	-3	14	1	76*
Cc1cc(Br)ccc1NC(=O)CNC(=O)c1cnn(C)c1	0	-12	3	0	17	0	/
CCCNC(=O)c1nnsc1S(=O)c1ccc(Cl)cc1 (stereo not given)	0	59*	17	/	2	0	17
CS/C(N)=N/S(=O)(=O)c1ccc(NC(C)=O)cc1	0	-2	-28	-3	-4	1	/
COc1cccc(C(=O)/C=C/Nc2cc(C)ccc2O)c1	11	67*	-132	-6	-61	0	-8
O=C(O)c1ccc2c3n(nc2c1)-c1ccc(Cl)cc1CO3	/	59*	/	3	-22	/	10
